Measurements taken from ChEMBL document CHEMBL4422640, “Design, synthesis and biological evaluation of tetrazole-containing RXRα ligands as anticancer agents” (Eur J Med Chem, 2019).
The source made the active and inactive calls. The calls are words filed in the database; no cut-off is given here.

Legend:
[1] = target: T1, Retinoic acid receptor RXR-alpha (Homo sapiens) (UniProt P19793); test: Antagonist activity at Gal4-fused human RXRalpha LBD (unknown origin) assessed as inhibition of 9-cis-retinoic acid-induced transactivation at 1 to 50 uM after 18 hrs by cell-based dual luciferase reporter gene assay
T1 sequence (whole entry): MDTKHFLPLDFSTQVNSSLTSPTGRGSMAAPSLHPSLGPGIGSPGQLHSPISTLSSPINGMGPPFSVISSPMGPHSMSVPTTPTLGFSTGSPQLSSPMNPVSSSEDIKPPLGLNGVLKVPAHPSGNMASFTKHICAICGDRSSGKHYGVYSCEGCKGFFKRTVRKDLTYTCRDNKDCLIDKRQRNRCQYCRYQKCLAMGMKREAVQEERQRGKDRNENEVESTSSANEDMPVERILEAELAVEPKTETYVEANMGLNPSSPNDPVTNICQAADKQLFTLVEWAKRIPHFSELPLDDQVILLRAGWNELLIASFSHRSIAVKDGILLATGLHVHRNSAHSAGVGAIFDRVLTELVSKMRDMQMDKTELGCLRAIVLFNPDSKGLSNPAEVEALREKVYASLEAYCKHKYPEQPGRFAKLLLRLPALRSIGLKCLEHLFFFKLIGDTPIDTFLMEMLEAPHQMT
Procedure, shortened: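 Cells transfected with Gal4 reporter plus Gal4-RXRα/LBD plasmids for 24 h, then treated with compounds at 1, 10 and 50 µM in the presence of 9-cis-RA for 18 h. Firefly luciferase read from lysates, normalized to Renilla. A compound counted as antagonist when inhibition was dose-dependent.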

[2] = target: T2, Retinoic acid receptor RXR-alpha (Homo sapiens, UniProt P19793); test: Inhibition of 9-cis-retinoic acid competition binding to RXRalpha LBD (unknown origin) by fluorescence quenching method
T2 sequence (P19793 whole entry): T1 sequence (whole entry)

MCF7 [3] = test: Growth inhibition of human MCF7 cells after 48 hrs by MTT assay; type: functional, cell-based; conditions: MCF7, 48 h
Procedure, shortened: (§1)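 MDA-MB-231 grown in DMEM, MCF-7 in MEM, each with 10% FBS, 37 °C, 5% CO2. Confluent cells exposed to compound, 0.195–100 μM, for 48 h. Then 2 mg/mL MTT for 4 h at 37 °C, formazan dissolved in DMSO, absorbance read at 490 nm. IC50 values are the mean of three independent experiments.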

MDA-MB-231 = test: Growth inhibition of human MDA-MB-231 cells after 48 hrs by MTT assay; type: functional, cell-based; conditions: MDA-MB-231, 48 h; procedure, shortened: as §1
[4] = target: T1, Retinoic acid receptor RXR-alpha (Homo sapiens); test: Inhibition of RXRalpha in human HeLa cells assessed as increase in PARP cleavage after 8 hrs by Immunoblotting analysis; type: cell-based
Procedure, shortened: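 HeLa cells in medium with 0% FBS treated with compounds, with or without TNF-α (20 ng/mL), for 8 h. PARP cleavage detected by immunoblot: 10% SDS-PAGE, nitrocellulose, 5% milk/TBST block, ECL detection. For the RXRα-dependence check, cells first got control or RXRα siRNA for 48 h, then compounds at 20 µM for 8 h.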

[5] = target: T1, Retinoic acid receptor RXR-alpha (Homo sapiens); test: Inhibition of RXRalpha in human MCF7 cells assessed as increase in PARP cleavage at 30 uM after 12 hrs in presence of TNFalpha by Immunoblotting analysis; type: cell-based
Procedure, shortened: (§2)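 Cells kept in medium with 0% FBS and treated with compound together with TNF-α (20 ng/mL). Exposure was 8 h for HeLa and 12 h for MCF-7. PARP cleavage read by immunoblot: 10% SDS-PAGE, nitrocellulose, blocking in 5% milk/TBST, HRP secondary antibody, ECL.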

MCF7 [6] = test: Induction of apoptosis in human MCF7 cells assessed as increase in PARP cleavage at 30 uM after 12 hrs in presence of siRNA by Immunoblotting analysis; type: functional, cell-based
Procedure, shortened: (§3)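 Cells transfected (Lipofectamine 2000) with control or RXRα siRNA for 48 h. HeLa (MEM, 10% FBS) then given compound at 20 μM for 8 h; MCF-7 (MEM, 10% FBS) given 30 μM for 12 h. Lysates run on 10% SDS-PAGE, transferred to nitrocellulose, probed for PARP cleavage and detected by ECL.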

[7] = target: T1, Retinoic acid receptor RXR-alpha (Homo sapiens); test: Inhibition of RXRalpha in human HeLa cells assessed as increase in PARP cleavage at 15 uM after 8 hrs in presence of TNFalpha by Immunoblotting analysis; type: cell-based; procedure, shortened: as §2
[8] = target: T1, Retinoic acid receptor RXR-alpha (Homo sapiens); test: Inhibition of RXRalpha in human MCF7 cells assessed as increase in PARP cleavage after 12 hrs by Immunoblotting analysis; type: cell-based
Procedure, shortened: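 MCF-7 cells in medium with 0% FBS treated with compounds, with or without TNF-α (20 ng/mL), for 12 h. PARP cleavage read by immunoblot (10% SDS-PAGE, ECL). For the RXRα-dependence check, cells got control or RXRα siRNA for 48 h, then compounds at 30 µM for 12 h.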

HeLa = test: Induction of apoptosis in human HeLa cells assessed as increase in PARP cleavage at 20 uM after 8 hrs in presence of RXRalpha siRNA by Immunoblotting analysis; type: functional, cell-based; procedure, shortened: as §3

| SMILES | Activity [1] | IC50 (MCF7 [3]) [µM] | IC50 (MDA-MB-231) [µM] | further results |
| --- | --- | --- | --- | --- |
| CC(C)c1ccc(/C=C2\C=C(Cc3nnn[nH]3)c3ccccc32)cc1 | Active | – | – | – |
| COc1ccc(/C=C2/C(C)=C(CCc3nnn[nH]3)c3ccccc32)cc1 | Active | – | – | – |
| CSc1ccc(/C=C2/C(C)=C(Cc3nnn[nH]3)c3ccccc32)cc1 | Active | – | – | – |
| CC1=C(CC(=O)O)c2cc(F)ccc2/C1=C\c1ccc(C(C)C)cc1 | – | – | – | Kd [2]: 2.38 µM |
| CC1=C(Cc2nnn[nH]2)c2ccccc2/C1=C\c1cccs1 | – | 124 | 53.3 | – |
| CC1=C(Cc2nnn[nH]2)c2ccccc2/C1=C\c1ccccc1C(F)(F)F | – | 62.3 | 40.8 | – |
| CC1=C(Cc2nnn[nH]2)c2ccccc2/C1=C\c1ccc(OC(F)(F)F)cc1 | Active | – | – | – |
| CC1=C(CCc2nnn[nH]2)c2ccccc2/C1=C\c1ccc(C(F)(F)F)cc1 | – | 39.4 | 22.1 | – |
| CC1=C(CCc2nnn[nH]2)c2ccccc2/C1=C\c1ccc(OC(F)(F)F)cc1 | – | 17.3 | 8.9 | inhibition [4]: Dose-dependent effect; inhibition [5]: Active; Activity (MCF7 [6]): inactive; Kd [2]: 1.59 µM; inhibition [7]: Active; inhibition [8]: Dose-dependent effect; Activity (HeLa): inactive |
| CC1=C(CCc2nnn[nH]2)c2ccccc2/C1=C\c1cccc2ccccc12 | Active | – | – | inhibition [4]: Dose-dependent effect; inhibition [8]: Dose-dependent effect |
| CC1=C(Cc2nnn[nH]2)c2ccccc2/C1=C\c1ccc(C(C)(C)C)cc1 | – | 38.4 | 14.3 | – |
| CC1=C(CCc2nnn[nH]2)c2ccccc2/C1=C\c1ccccc1C(F)(F)F | Active | – | – | – |
| CC1=C(Cc2nnn[nH]2)c2ccccc2/C1=C\c1ccc(C(C)C)cc1 | – | 27.6 | 8.48 | – |
| CC1=C(CCc2nnn[nH]2)c2ccccc2/C1=C\c1cccc(C(F)(F)F)c1 | – | 28.8 | 15.6 | – |
| CC1=C(CCc2nnn[nH]2)c2ccccc2/C1=C\c1ccc(C(C)(C)C)cc1 | – | 31.1 | 12.5 | – |
| COc1ccc(/C=C2/C(C)=C(Cc3nnn[nH]3)c3ccccc32)cc1 | – | 104 | 25.7 | – |
| CC1=C(Cc2nnn[nH]2)c2ccccc2/C1=C\c1cccc(C(F)(F)F)c1 | Active | – | – | – |
| CC1=C(CCc2nnn[nH]2)c2ccccc2/C1=C\c1ccccc1Cl | Active | – | – | – |
| CC(C)c1ccc(/C=C2\C=C(CCc3nnn[nH]3)c3ccccc32)cc1 | – | 41.8 | 15.6 | – |
| CC1=C(Cc2nnn[nH]2)c2ccccc2/C1=C\c1ccc(C(F)(F)F)cc1 | Active | – | – | – |
| CC1=C(CCc2nnn[nH]2)c2ccccc2/C1=C\c1ccc(C(C)C)cc1 | – | 27 | 12.3 | – |
| CC1=C(CCc2nnn[nH]2)c2ccccc2/C1=C\c1cccc(Cl)c1 | – | 45.6 | 24.7 | – |
| CSc1ccc(/C=C2/C(C)=C(CCc3nnn[nH]3)c3ccccc32)cc1 | Active | – | – | – |
| CC(C)c1ccc(/C=C2/C=C(CC(=O)NO)c3cc(F)ccc32)cc1 | – | 20.8 | 5 | inhibition [5]: Active; Activity (MCF7 [6]): inactive; Kd [2]: 1.13 µM; inhibition [7]: Active; Activity (HeLa): inactive |
| COc1ccc(/C=C2\C=C(Cc3nnn[nH]3)c3ccccc32)cc1 | Active | – | – | – |
| CC1=C(CCc2nnn[nH]2)c2ccccc2/C1=C\c1ccc(Cl)cc1 | – | 56.3 | 15.2 | – |
| CC1=C(Cc2noc(=O)[nH]2)c2ccccc2/C1=C\c1ccc(C(C)C)cc1 | – | 23.8 | 9.04 | – |
